Laboratory results published in ChEMBL document CHEMBL2086367, “Novel oxysterols activate the Hedgehog pathway and induce osteogenesis” (Bioorg Med Chem Lett, 2012).
Activity calls are given as the source filed them. The rule behind the calls is not given here.

Experiments:
Sonic hedgehog protein = Sonic hedgehog protein (Mus musculus, UniProt Q62226); experiment: Activation of SHh in mouse Light2 cells assessed as induction of Gli-mediated luciferase activity after 24 hrs by reporter gene assay; type: cell-based
Summary of the method: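 SHHLight2 cells (8×Gli response elements driving firefly luciferase; constitutive Renilla) seeded at 10,000 cells/well in DMEM/10% FCS. After 24 h, compound added in DMEM/0.5% FCS, triplicate wells. Firefly and Renilla luciferase read 24 h later; firefly divided by Renilla per well, expressed relative to DMSO-treated cells.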

[1] = Half life in human liver microsomes incubated up to 60 mins; type: ADME, Microsome
Summary of the method: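 Pooled human liver microsomes with NADPH; sampling at 0, 15, 30, 45 and 60 min to derive intrinsic clearance half-life.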

[2] = Metabolic stability in human liver microsomes assessed as compound remaining after 1 hr; type: ADME, Microsome; details: read-out: Stability
C3H 10T1/2 = experiment: Osteogenetic activity in mouse C3H10T1/2 cells assessed as increase in osteocalcin expression at 3.3 uM after 10 days by RT-PCR analysis relative to control; type: functional
[3] = Half life in human liver microsomes incubated up to 120 mins at pH 7.4; type: ADME, Microsome
Rattus norvegicus [4] = experiment: Osteogenetic activity in Sprague-Dawley rat assessed as increase in bone volume in callus at 4 mg/kg measured after 8 weeks by MicroCT analysis; type: functional, organism-based; design: dose 4 mg/kg
Summary of the method: (§1)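 Sprague Dawley rats; compound in DMSO at 50 mg/mL, 40 µL loaded onto collagen sponge, held 1–2 h at room temperature, implanted bilaterally between L4 and L5 after decorticating transverse processes; 4 mg/kg. After 8 weeks, segment stability scored by manual palpation (n = 10/group, Kruskal-Wallis); formalin-fixed tissue scanned by microCT at 18 µm resolution for callus bone volume.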

Rattus norvegicus [5] = experiment: Osteogenetic activity in Sprague-Dawley rat assessed as increase in mechanical stability of the vertebral segments at 4 mg/kg measured after 8 weeks by manual palpation; type: functional, organism-based; design: dose 4 mg/kg; summary of the method: as §1

Chain of Sonic hedgehog protein (Q62226 25-198 limits assumed): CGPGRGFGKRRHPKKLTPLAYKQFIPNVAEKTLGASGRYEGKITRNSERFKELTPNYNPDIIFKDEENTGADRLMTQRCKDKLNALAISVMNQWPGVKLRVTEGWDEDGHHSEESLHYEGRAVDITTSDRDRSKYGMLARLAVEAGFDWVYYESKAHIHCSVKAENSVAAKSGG

| SMILES | EC50 (Sonic hedgehog protein) | remaining at 1 h [2] | fold change (FC) (C3H 10T1/2) | further results |
| --- | --- | --- | --- | --- |
| [2H][C@H](CC(C)C)[C@@H]([2H])[C@](C)(O)[C@H]1CC[C@H]2[C@@H]3C[C@H](O)[C@H]4C[C@@H](O)CC[C@]4(C)[C@H]3CC[C@]12C | 1100 nM |  |  | half-life [1]: 5 min |
| [2H]C([2H])(CC(C)C)C([2H])([2H])[C@](C)(O)[C@H]1CC[C@H]2[C@@H]3C[C@H](O)[C@H]4C[C@@H](O)CC[C@]4(C)[C@H]3CC[C@@]21C | 800 nM | 100% | 17 | half-life [3]: > 120 min |
| COCCCC[C@](C)(O)[C@H]1CC[C@H]2[C@@H]3C[C@H](O)[C@H]4C[C@@H](O)CC[C@]4(C)[C@H]3CC[C@@]21C | 3100 nM | 35% | 3 |  |
| CC(C)CCC[C@](C)(O)[C@H]1CC[C@H]2[C@@H]3C[C@H](O)[C@H]4C[C@@H](O)CC[C@]4(C)[C@H]3CC[C@@]21C | 800 nM | 3% | 15 | Activity (Rattus norvegicus [4]): Active; Activity (Rattus norvegicus [4]; tested as the 2H-labelled form): Active; Activity (Rattus norvegicus [5]): inactive; Activity (Rattus norvegicus [5]; tested as the 2H-labelled form): inactive; half-life [1]: 4 min |
| C[C@]12CC[C@H](O)C[C@@H]1[C@@H](O)C[C@@H]1[C@@H]2CC[C@@]2(C)[C@H]1CC[C@@H]2[C@@](C)(O)CCCc1cccnc1 | 1200 nM |  |  |  |
| CCCCCC[C@@](O)(CC)[C@H]1CC[C@H]2[C@@H]3C[C@H](O)[C@H]4C[C@@H](O)CC[C@]4(C)[C@H]3CC[C@]12C | 2900 nM | 9% |  |  |
| CCCCCCC[C@](C)(O)[C@H]1CC[C@H]2[C@@H]3C[C@H](O)[C@H]4C[C@@H](O)CC[C@]4(C)[C@H]3CC[C@@]21C | 500 nM |  | 17 |  |
| [2H]C([2H])(CCCC)C([2H])([2H])[C@](C)(O)[C@H]1CC[C@H]2[C@@H]3C[C@H](O)[C@H]4C[C@@H](O)CC[C@]4(C)[C@H]3CC[C@@]21C | 300 nM | 100% | 35 |  |
| CCCCC[C@](C)(O)[C@H]1CC[C@H]2[C@@H]3C[C@H](O)[C@H]4C[C@@H](O)CC[C@]4(C)[C@H]3CC[C@@]21C | 6600 nM |  | 4 |  |
| [2H][C@@H](CC(C)C)[C@H]([2H])[C@](C)(O)[C@H]1CC[C@H]2[C@@H]3C[C@H](O)[C@H]4C[C@@H](O)CC[C@]4(C)[C@H]3CC[C@]12C | 1000 nM |  |  | half-life [3]: > 120 min |
| CCCCCC[C@](C)(O)[C@H]1CC[C@H]2[C@@H]3C[C@H](O)[C@H]4C[C@@H](O)CC[C@]4(C)[C@H]3CC[C@@]21C | 400 nM | 2% | 36 | Activity (Rattus norvegicus [4]): Active; Activity (Rattus norvegicus [5]): inactive |
| C[C@]12CC[C@H](O)C[C@@H]1[C@@H](O)C[C@@H]1[C@@H]2CC[C@@]2(C)[C@H]1CC[C@@H]2[C@@](C)(O)CCCc1ccccc1 | 2500 nM | 1% | 2 |  |
| C[C@]12CC[C@H](O)C[C@@H]1[C@@H](O)C[C@@H]1[C@@H]2CC[C@@]2(C)[C@H]1CC[C@@H]2[C@@](C)(O)CCCc1ccncc1 | > 5000 nM |  | 2 |  |
| CCCCCC[C@@](O)(c1ccccc1)[C@H]1CC[C@H]2[C@@H]3C[C@H](O)[C@H]4C[C@@H](O)CC[C@]4(C)[C@H]3CC[C@@]21C | > 10000 nM | 69% |  |  |
| CC(C)CCC[C@@](C)(O)[C@H]1CC[C@H]2[C@@H]3C[C@H](O)[C@H]4C[C@@H](O)CC[C@]4(C)[C@H]3CC[C@@]21C | > 10000 nM |  |  |  |
